Experimental data reported in ChEMBL document CHEMBL3217604, “4-Alkyloxyimino-cytosine nucleotides: tethering approaches to molecular probes for the P2Y6 receptor” (Medchemcomm, 2013).
Activity calls are given as the source filed them. The rule behind the calls is not given here.

Assays:
[1] = molecular target: T1, P2Y purinoceptor 4 (Homo sapiens, UniProt P51582); test: Agonist activity at human recombinant P2Y4 receptor expressed in human 1321N1 cells using [3H]inositol as substrate assessed as [3H]inositol phosphate formation at 10 uM after 30 mins by liquid scintillation counting analysis; type: functional, cell-based
T1 sequence (P51582 whole entry): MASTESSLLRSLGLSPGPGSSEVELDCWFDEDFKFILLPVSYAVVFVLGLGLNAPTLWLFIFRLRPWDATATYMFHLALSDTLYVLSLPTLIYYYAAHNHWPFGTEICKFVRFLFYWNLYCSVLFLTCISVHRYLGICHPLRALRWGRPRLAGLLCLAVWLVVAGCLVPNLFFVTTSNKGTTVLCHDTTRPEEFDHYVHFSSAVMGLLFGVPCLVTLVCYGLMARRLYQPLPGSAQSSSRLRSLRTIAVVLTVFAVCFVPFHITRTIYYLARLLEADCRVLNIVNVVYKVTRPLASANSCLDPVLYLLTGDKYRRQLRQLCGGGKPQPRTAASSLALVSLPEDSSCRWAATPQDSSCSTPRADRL
Procedure, shortened: (§1)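 PLC activation measured in 1321N1 human astrocytoma cells stably expressing recombinant hP2Y2, hP2Y4 or hP2Y6 receptor; potency given as EC50 or % activation.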

[2] = molecular target: T2, P2Y purinoceptor 6 (Homo sapiens, UniProt Q15077); test: Agonist activity at human recombinant P2Y6 receptor expressed in human 1321N1 cells using [3H]inositol as substrate assessed as [3H]inositol phosphate formation after 30 mins by liquid scintillation counting analysis; type: functional, cell-based; procedure, shortened: as §1
T2 sequence (Q15077 whole entry): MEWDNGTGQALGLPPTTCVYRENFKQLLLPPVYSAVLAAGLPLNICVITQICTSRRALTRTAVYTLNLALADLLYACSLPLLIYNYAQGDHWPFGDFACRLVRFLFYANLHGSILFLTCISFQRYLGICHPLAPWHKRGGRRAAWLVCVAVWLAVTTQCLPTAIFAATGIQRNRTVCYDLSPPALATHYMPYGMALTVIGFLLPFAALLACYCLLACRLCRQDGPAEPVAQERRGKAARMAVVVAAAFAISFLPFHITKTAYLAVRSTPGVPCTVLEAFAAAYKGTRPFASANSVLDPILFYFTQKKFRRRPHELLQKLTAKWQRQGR

[3] = molecular target: T2, P2Y purinoceptor 6; test: Binding affinity to human recombinant P2Y6 receptor expressed in human 1321N1 cells at 100 nM to 1 uM by flow cytometry in presence of UDP; type: cell-based
Procedure, shortened: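 1321N1 cells with or without P2Y6R labeled with 100 nM to 1 μM Cy5 conjugate; blockade tested with 100 μM UDP; read by flow cytometry.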

[4] = molecular target: T3, P2Y purinoceptor 2 (Homo sapiens, UniProt P41231); test: Agonist activity at human recombinant P2Y2 receptor expressed in human 1321N1 cells using [3H]inositol as substrate assessed as [3H]inositol phosphate formation after 30 mins by liquid scintillation counting analysis; type: functional, cell-based; procedure, shortened: as §1
T3 sequence (P41231 whole entry): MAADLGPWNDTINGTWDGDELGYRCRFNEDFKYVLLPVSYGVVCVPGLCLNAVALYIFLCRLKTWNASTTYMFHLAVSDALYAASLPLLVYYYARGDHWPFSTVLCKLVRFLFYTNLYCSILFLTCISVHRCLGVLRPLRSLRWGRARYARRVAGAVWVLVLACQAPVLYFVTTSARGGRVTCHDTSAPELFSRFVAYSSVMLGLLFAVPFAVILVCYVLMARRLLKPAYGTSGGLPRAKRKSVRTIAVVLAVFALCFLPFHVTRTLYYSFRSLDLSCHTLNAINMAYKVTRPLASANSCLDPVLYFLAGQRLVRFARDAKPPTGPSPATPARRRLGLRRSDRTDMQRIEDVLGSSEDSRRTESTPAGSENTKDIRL

[5] = molecular target: T1, P2Y purinoceptor 4; test: Agonist activity at human recombinant P2Y4 receptor expressed in human 1321N1 cells using [3H]inositol as substrate assessed as [3H]inositol phosphate formation after 30 mins by liquid scintillation counting analysis; type: functional, cell-based; procedure, shortened: as §1
[6] = molecular target: T2, P2Y purinoceptor 6; test: Binding affinity to human recombinant P2Y6 receptor expressed in human 1321N1 cells at 400 nM after 60 mins by flow cytometry; type: cell-based
[7] = species on record: Homo sapiens; test: Selectivity ratio of EC50 for human recombinant P2Y4 receptor to EC50 for human recombinant P2Y6 receptor
[8] = species on record: Homo sapiens; test: Selectivity ratio of EC50 for human recombinant P2Y2 receptor to EC50 for human recombinant P2Y6 receptor
[9] = molecular target: T3, P2Y purinoceptor 2; test: Agonist activity at human recombinant P2Y2 receptor expressed in human 1321N1 cells using [3H]inositol as substrate assessed as [3H]inositol phosphate formation at 10 uM after 30 mins by liquid scintillation counting analysis; type: functional, cell-based; procedure, shortened: as §1
[10] = molecular target: T2, P2Y purinoceptor 6; test: Binding affinity to human recombinant P2Y6 receptor expressed in human 1321N1 cells assessed as association rate constant at 400 nM by flow cytometry; type: cell-based
Procedure, shortened: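 Flow cytometric kinetics of 400 nM fluorescent ligand binding to 1321N1-P2Y6R cells at 37 °C; nonspecific binding defined with 100 μM UDP; association rate constant k1 derived from time course.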

[11] = molecular target: T2, P2Y purinoceptor 6; test: Binding affinity to human recombinant P2Y6 receptor expressed in human 1321N1 cells at 500 nM after 60 mins by fluorescence microscopy in presence of MRS2957; type: cell-based
Procedure, shortened: (§2)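 P2Y6R-expressing 1321N1 cells preincubated 30 min at 37 °C with 500 nM MRS2957 or MRS2578, then exposed to 500 nM fluorescent agonist for 60 min at 37 °C; imaged by fluorescence microscopy (excitation 495 nm, emission 519 nm).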

[12] = molecular target: T2, P2Y purinoceptor 6; test: Agonist activity at human recombinant P2Y6 receptor expressed in human 1321N1 cells assessed as compound internalization at 1 uM after 60 mins by confocal microscopy in presence of sucrose; type: cell-based
Procedure, shortened: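 P2Y6R-expressing 1321N1 cells incubated with 1 μM fluorescent agonist for 60 min at 37 °C in medium containing 0.4 M sucrose; labeling imaged by confocal microscopy.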

[13] = molecular target: T2, P2Y purinoceptor 6; test: Agonist activity at human recombinant P2Y6 receptor expressed in human 1321N1 cells assessed as compound internalization at 2 uM after 60 mins by confocal microscopy; type: cell-based
Procedure, shortened: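 Confocal microscopy of P2Y6R-expressing 1321N1 cells after 60 min at 37 °C with 2 μM fluorescent agonist; cells without ligand served as control.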

[14] = molecular target: T2, P2Y purinoceptor 6; test: Binding affinity to human recombinant P2Y6 receptor expressed in human 1321N1 cells at 400 nM after 60 mins by flow cytometry at 400 nM after 60 mins by flow cytometry; type: cell-based
Procedure, shortened: (§3)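 1321N1-P2Y6R cells incubated with 400 nM fluorescent ligand at 37 °C for 60 min; nonspecific binding with 100 μM UDP; surface fraction in 0.4 M sucrose medium; internalized fraction as acid-insensitive fluorescence after 3 × 5 min acid wash (pH 3.5); fluorescence converted to MESF, nonspecific subtracted.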

[15] = molecular target: T2, P2Y purinoceptor 6; test: Binding affinity to human recombinant P2Y6 receptor expressed in human 1321N1 cells assessed as compound internalization measured as the acid-insensitive fraction following acid wash at 400 nM after 60 mins by flow cytometry; type: cell-based; procedure, shortened: as §3
[16] = molecular target: T2, P2Y purinoceptor 6; test: Binding affinity to human recombinant P2Y6 receptor expressed in human 1321N1 cells assessed as surface bound fraction at 400 nM after 60 mins by flow cytometry in sucrose containing media; type: cell-based; procedure, shortened: as §3
[17] = molecular target: T2, P2Y purinoceptor 6; test: Binding affinity to human recombinant P2Y6 receptor expressed in human 1321N1 cells at 500 nM after 3 hrs by flow cytometry in presence of UDP relative to control; type: cell-based
Procedure, shortened: (§4)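 Saturation labeling by flow cytometry, 10 nM to 1.5 μM fluorescent ligand, 3 h at 37 °C on 1321N1-P2Y6R cells; nonspecific binding with 100 μM UDP; autofluorescence from ligand-free cells; values as MESF.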

[18] = molecular target: T2, P2Y purinoceptor 6; test: Binding affinity to human recombinant P2Y6 receptor expressed in human 1321N1 cells at 10 nM to 1.5 uM after 3 hrs by flow cytometry relative to control; type: cell-based; procedure, shortened: as §4
[19] = molecular target: T2, P2Y purinoceptor 6; test: Binding affinity to human recombinant P2Y6 receptor expressed in human 1321N1 cells at 10 nM to 10 uM after 60 mins by flow cytometry relative to control; type: cell-based
Procedure, shortened: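 Flow cytometry of 1321N1-P2Y6R and control 1321N1 cells after 60 min with 10 nM to 10 μM fluorescent ligand.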

[20] = molecular target: T2, P2Y purinoceptor 6; test: Binding affinity to human recombinant P2Y6 receptor expressed in human 1321N1 cells at 400 nM after 3 hrs by flow cytometry; type: cell-based
Procedure, shortened: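 FCM histogram of 1321N1-P2Y6R cells after 3 h incubation with 400 nM fluorescent ligand; total, nonspecific and autofluorescence measured; three independent experiments.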

[21] = molecular target: T4, P2Y purinoceptor 14 (Homo sapiens) (UniProt Q15391); test: Agonist activity at human P2Y14 receptor expressed in rat C6 cells assessed as inhibition of forskolin-stimulated adenylate cyclase up to 10 uM; type: functional, cell-based
T4 sequence (whole entry): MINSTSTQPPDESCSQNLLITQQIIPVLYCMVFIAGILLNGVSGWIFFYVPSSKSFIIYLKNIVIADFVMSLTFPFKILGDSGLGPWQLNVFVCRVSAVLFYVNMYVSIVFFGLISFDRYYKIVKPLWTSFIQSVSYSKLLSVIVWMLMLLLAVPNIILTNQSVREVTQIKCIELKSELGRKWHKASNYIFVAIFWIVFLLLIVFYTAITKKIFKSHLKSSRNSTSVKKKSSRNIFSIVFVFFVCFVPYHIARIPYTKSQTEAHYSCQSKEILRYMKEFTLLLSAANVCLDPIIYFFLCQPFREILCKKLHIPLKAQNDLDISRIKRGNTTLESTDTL

[22] = molecular target: P2Y purinoceptor 1 (Homo sapiens) (UniProt P47900); test: Binding affinity to P2Y1 receptor (unknown origin) expressed in human 1321N1 cells at 400 nM after 60 mins by flow cytometry; type: cell-based
P2Y purinoceptor 1 (Homo sapiens), sequence (P47900 whole entry): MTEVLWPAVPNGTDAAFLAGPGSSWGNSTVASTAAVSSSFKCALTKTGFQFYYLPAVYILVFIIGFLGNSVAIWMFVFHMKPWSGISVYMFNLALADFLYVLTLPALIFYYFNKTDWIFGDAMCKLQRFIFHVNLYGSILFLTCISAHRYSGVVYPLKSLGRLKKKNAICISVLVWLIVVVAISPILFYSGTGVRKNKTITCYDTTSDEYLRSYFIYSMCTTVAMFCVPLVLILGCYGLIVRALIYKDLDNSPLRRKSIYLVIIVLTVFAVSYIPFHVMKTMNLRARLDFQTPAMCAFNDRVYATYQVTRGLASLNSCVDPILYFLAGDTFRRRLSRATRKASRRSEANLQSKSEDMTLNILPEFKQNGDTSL

[23] = molecular target: T2, P2Y purinoceptor 6; test: Binding affinity to human recombinant P2Y6 receptor expressed in human 1321N1 cells after 2 mins by flow cytometry in presence of MRS2578; type: cell-based
Procedure, shortened: (§5)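 1321N1-P2Y6R cells preincubated 30 min with known ligand (UDP 10 μM, MRS2957 0.5 μM, MRS2578 1 μM), then briefly exposed (2 min) to fluorescent agonist; labeling quantified by flow cytometry.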

[24] = molecular target: T2, P2Y purinoceptor 6; test: Binding affinity to human recombinant P2Y6 receptor expressed in human 1321N1 cells at 500 nM after 60 mins by fluorescence microscopy in presence of MRS2578; type: cell-based; procedure, shortened: as §2
[25] = molecular target: T2, P2Y purinoceptor 6; test: Binding affinity to human recombinant P2Y6 receptor expressed in human 1321N1 cells after 2 mins by flow cytometry in presence of MRS2957; type: cell-based; procedure, shortened: as §5
[26] = molecular target: T2, P2Y purinoceptor 6; test: Binding affinity to human recombinant P2Y6 receptor expressed in human 1321N1 cells after 2 mins by flow cytometry in presence of UDP; type: cell-based; procedure, shortened: as §5

Row | Activity [1] [%] | EC50 [2] [nM] | EC50 [4] [nM] | EC50 [5] [nM] | SMILES | other results
1 | < 50 | 148 | – | – | O=c1[nH]/c(=N\OCc2ccc(I)cc2)ccn1[C@@H]1O[C@H](COP(=O)(O)OP(=O)(O)O)[C@@H](O)[C@H]1O | –
2 | – | 32 | 5200 | 7440 | O=c1[nH]/c(=N\OCc2ccc(Br)cc2)ccn1[C@@H]1O[C@H](COP(=O)(O)OP(=O)(O)O)[C@@H](O)[C@H]1O | –
3 | – | 100 | 3900 | 952 | C#CCCC#Cc1cccc(CO/N=c2/ccn([C@@H]3O[C@H](COP(=O)(O)OP(=O)(O)O)[C@@H](O)[C@H]3O)c(=O)[nH]2)c1 | –
4 | – | 39 | 6200 | > 10000 | O=c1[nH]/c(=N\OCc2cccc(Br)c2)ccn1[C@@H]1O[C@H](COP(=O)(O)OP(=O)(O)O)[C@@H](O)[C@H]1O | Ratio EC50 [7]: > 260; Ratio EC50 [8]: 160
5 | – | 41 | 3300 | 2200 | O=c1[nH]/c(=N\OCc2ccc([N+](=O)[O-])cc2)ccn1[C@@H]1O[C@H](COP(=O)(O)OP(=O)(O)O)[C@@H](O)[C@H]1O | –
6 | – | 19 | 2500 | 352 | O=c1[nH]/c(=N\OCc2cccc(I)c2)ccn1[C@@H]1O[C@H](COP(=O)(O)OP(=O)(O)O)[C@@H](O)[C@H]1O | –

The next lines start with the molecule.

Row | SMILES | Activity [1] [%] | EC50 [2] [nM] | EC50 [4] [nM] | EC50 [5] [nM] | other results
7 | CN1/C(=C/C=C/C=C/C2=[N+](CCCCCCC(=O)NCCCCCCn3cc(CCC#Cc4cccc(CO/N=c5/ccn([C@@H]6O[C@H](COP(=O)(O)OP(=O)(O)O)[C@@H](O)[C@H]6O)c(=O)[nH]5)c4)nn3)c3ccccc3C2(C)C)C(C)(C)c2ccccc21 | – | – | – | – | Activity [3]: inactive
8 | CO/N=c1/ccn([C@@H]2O[C@H](COP(=O)(O)OP(=O)(O)OP(=O)(O)Oc3ccc4ccccc4c3)[C@@H](O)[C@H]2O)c(=O)[nH]1 | < 50 | 731 | 2900 | – | –
9 | O=c1ccn([C@@H]2O[C@H](COP(=O)(O)OP(=O)(O)OP(=O)(O)OC[C@H]3O[C@@H](n4cc/c(=N/OCc5ccccc5)[nH]c4=O)[C@H](O)[C@@H]3O)[C@@H](O)[C@H]2O)c(=O)[nH]1 | – | 126 | 1700 | 636 | –
10 | CC(=O)NCCn1cc(CCOP(=O)(O)OP(=O)(O)OP(=O)(O)OC[C@H]2O[C@@H](n3cc/c(=N/OCc4ccccc4)[nH]c3=O)[C@H](O)[C@@H]2O)nn1 | – | 879 | 3800 | 3300 | –
11 | N=c1ccc2c(-c3ccc(C(=O)NCCCCCCn4cc(CCC#Cc5cccc(CO/N=c6/ccn([C@@H]7O[C@H](COP(=O)(O)O)[C@@H](O)[C@H]7O)c(=O)[nH]6)c5)nn4)cc3C(=O)O)c3ccc(N)c(S(=O)(=O)O)c3oc-2c1S(=O)(=O)O | – | – | – | – | Activity [6]: inactive
12 | C#CCCCOP(=O)(O)OP(=O)(O)OP(=O)(O)OC[C@H]1O[C@@H](n2cc/c(=N/OCc3ccccc3)[nH]c2=O)[C@H](O)[C@@H]1O | < 50 | > 10000 | – | – | –
13 | C#CCCOP(=O)(O)OP(=O)(O)OP(=O)(O)OC[C@H]1O[C@@H](n2cc/c(=N/OCc3ccccc3)[nH]c2=O)[C@H](O)[C@@H]1O | < 50 | 1750 | – | – | Activity [9]: < 50%
14 | O=c1[nH]/c(=N\OCc2ccccc2)ccn1[C@@H]1O[C@H](COP(=O)(O)OP(=O)(O)O)[C@@H](O)[C@H]1O | – | – | – | – | EC50 ([2]; 1321-n1): 26 nM
15 | N=c1ccc2c(-c3ccc(C(=O)NCCCCCCn4cc(CCC#Cc5cccc(CO/N=c6/ccn([C@@H]7O[C@H](COP(=O)(O)OP(=O)(O)O)[C@@H](O)[C@H]7O)c(=O)[nH]6)c5)nn4)cc3C(=O)O)c3ccc(N)c(S(=O)(=O)O)c3oc-2c1S(=O)(=O)O | < 50 | 9 | 2500 | – | K [10]: 0.019 min⁻¹; Activity [11]: inactive; Activity [12]: inactive; Activity [13]: Active; Activity [14]: 23%; Activity [15]: 77%; Activity [16]: 17%; Ratio [17]: 4; Activity [18]: Active; Activity [19]: Active; Activity [20]: Active; Ratio EC50 [7]: > 1100; Ratio EC50 [8]: 280; inhibition [21]: inactive; Activity [22]: inactive; Activity [23]: inactive; Activity [24]: inactive; Activity [25]: inactive; Activity [26]: inactive
